An excerpt weighted towards active compounds, which were near 2% of everything screened.
NR2E3 ag-1: human photoreceptor-specific nuclear receptor agonism | Q9Y5X4 | CHO-S Gal4-NCOR/VP16-NR2E3 two-hybrid, luciferase | inhibition of corepressor binding, % at 3.98 µM | 360,000 compounds, 0.35% hits;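 active = inhibition above the mean of all tested compounds plus 3 SD, cut at about 70% in these data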;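 also: 0% = DMSO with NR2E3 transfected cells and 100% = cells lacking NR2E3 construct; higher means lower luciferase signal from less NR2E3 corepressor binding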
Target sequence (Q9Y5X4 whole entry, looked up, the tested form may be a part): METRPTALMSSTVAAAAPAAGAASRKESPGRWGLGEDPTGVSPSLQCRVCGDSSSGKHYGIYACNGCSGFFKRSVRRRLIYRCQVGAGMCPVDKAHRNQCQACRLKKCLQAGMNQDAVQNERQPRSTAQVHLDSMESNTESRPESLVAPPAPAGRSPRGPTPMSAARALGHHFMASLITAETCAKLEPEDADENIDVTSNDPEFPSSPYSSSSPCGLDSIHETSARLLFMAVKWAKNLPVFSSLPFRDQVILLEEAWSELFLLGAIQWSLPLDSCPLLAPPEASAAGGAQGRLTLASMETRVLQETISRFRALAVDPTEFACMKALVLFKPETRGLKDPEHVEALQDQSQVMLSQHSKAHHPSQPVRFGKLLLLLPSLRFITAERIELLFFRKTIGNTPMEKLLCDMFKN
NR2E3 ag-2: activates human photoreceptor nuclear receptor NR2E3 | inhibition of corepressor binding, % at 4.78 µM | Q9Y5X4 | 320,000 compounds, 0.12% hits | GST-NR2E3/biotin-RetCOR TR-FRET, 1536-well;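 active = percent inhibition above the cutoff of mean plus 3 SD of all tested compounds, set per screening campaign, cut at about 20% in these data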;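 also: 0% = DMSO wells and 100% = biotin wells as full block of FRET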
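Material: NR2E3–RetCOR corepressor complex / Amount: 1.35 nM GST-NR2E3 / Medium: Tris pH 7.5 / Compound: single nominal compound dose of 4.8 µM / Incubation: 5 h at 4 °C / Technique: TR-FRET, Eu(K)-anti-GST donor, streptavidin-D2 acceptor, ex 340, em 617/671 nm / Read-out basis: percent loss of FRET ratio relative to control wells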
TROY NFkB inh: TROY signaling inhibition; AID 1347056; 360,000 compounds, 0.98% hits; inhibition, % at 10 µM; Q293 LMP1-TROYcd NF-kB luciferase reporter, 4 h;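 active = compounds whose plate-normalised and pattern-corrected inhibition of the luciferase reporter signal at the single screening dose is 50% or more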
HIF activator: HIF pathway transcriptional activation; U2OS HRE-luciferase reporter, luminescence; normalized: DMSO 0%, desferrioxamine 100%; activation, % at 7.5 µM (by protocol); 300,000 compounds, 0.32% hits; AID 1910;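 active = mean activation of at least 10% of the iron chelator positive control signal, with at least half of replicates also reaching 10%; inconclusive = mean and replicate majority disagree about reaching 10%; inactive = mean and most replicates under 10%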
EBV LMP1 NFkB: reduces LMP1-driven NF-kappaB luciferase signal. LMP1-induced NF-kappaB luciferase reporter cells, luminescence. inhibition, % at 12.5 µM. 350,000 compounds, 0.69% hits; in the data active = inhibition above about 41%; inconclusive = no clear call, values can overlap the other calls;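 also: 0% = neutral control wells and 100% = reference inhibitor control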
Starred values were filed as active, the others as inactive; ? = inconclusive; . = no result shown.

SMILES	NR2E3 ag-1	NR2E3 ag-2	TROY NFkB inh	HIF activator	EBV LMP1 NFkB
O=C(CSc1ccccn1)Nc1nonc1[N+](=O)[O-]	-44.3	1.1	67.9*	-5.0	-0.8
COc1ccc(Cn2c(/C=C/c3ccccc3)nc3ccccc32)cc1	-130.1	2.9	-48.3	2.1	-58.6
COc1ccc(-c2sc(Nc3ccccc3)n[n+]2C)c(C)c1C	-11.5	4.3	-19.1	-1.0	6.1
CC(NC(=O)CNC(=O)OCc1ccccc1)C(=O)N1CC(O)CC1C(=O)OCc1ccccc1 (stereo not drawn)	-11.8	0.5	14.0	-0.2	64.9*
COC(=O)Cc1ccc(NC(=S)NC(C)(C)C)cc1	3.0	-1.2	11.8	25.2*	-8.2
O=C(Nc1ncccc1O)c1ccc(S(=O)(=O)NCc2ccco2)cc1	-32.2	.	-1.6	.	42.6*
COc1ccc(CC(NC(C)=O)C(=O)NC2CCN(C(=O)c3cccc(Cl)c3)CC2)cc1OC (stereo not drawn)	-10.3	.	-9.5	127.3*	-0.7
COc1cccc(NC(=O)COC(=O)/C=C/c2c(C)nn(-c3ccccc3)c2C)c1	-2.2	5.0	19.2	.	0.6
CCOc1cc(CNc2ccc3c(c2)OCCO3)cc(Br)c1OCC(N)=O	-11.6	0.8	64.0*	0.2	4.0
CC1(C)CC(NC(=O)COc2ccccc2Cl)CC(C)(C)N1	2.7	-0.7	74.9*	0.0	4.8
CCCCN(C=O)c1c(CC)nc2ccc(C(=O)N3CCCCC3)cn12	6.9	.	-5.3	.	.
C=CC[C@H](CC(=O)NCCO)C(=O)NC[C@@H](OC(=O)[C@H](CC=C)CC(=O)OC(C)(C)C)c1ccccc1	9.4	.	6.7	.	-4.5
O=C(CCc1nc(-c2ccc(Cl)cc2)no1)NCc1ccccc1CN1CCOCC1	13.8	0.3	84.2*	.	-5.6
Nc1ncnc2c1C1(CCCCC1)Cc1ccccc1-2	-14.2	-1.9	59.0*	-0.2	8.0
Cc1ccc(N(Cc2cc(=O)[nH]c3ccccc23)C(=O)CCl)c(C)c1	17.9	-0.2	-4.1	0.7	46.9*
CCSc1nc2ccccc2n1C(=O)/C=C\c1ccc(OC)c(OC)c1	10.9	2.2	35.9	-0.7	67.8*
Cc1ccc(C(=O)NCCc2cccs2)cc1	-80.2	1.5	69.1*	-3.0	63.6*
COc1ccc(CN2CCN(C3CCC3)CC2CCO)c(C)c1C (stereo not drawn)	-20.8	1.9	1.8	-6.6	-1.7
COc1ccc(S(=O)(=O)N(C)C[C@H]2Oc3c(NC(=O)CCC(F)(F)F)cccc3C(=O)N([C@H](C)CO)C[C@@H]2C)cc1	-4.2	.	1.0	.	55.6*
COc1ccc(CC(=O)N/N=C/c2ccc(C)s2)cc1	-26.4	-1.9	-45.6	-0.2	-3.4
CO[C@@]12[C@H](COC(N)=O)C3=C(C(=O)C(C)=C(N)C3=O)N1C[C@@H]1N[C@@H]12	2.2	0.8	-11.7	.	4.6
O=C(O)c1cccc(Cn2c(Cl)c(/C=N/NC(=O)c3ccccc3Cl)sc2=O)c1	-27.5	2.0	-14.6	-0.2	-5.5
COc1cc(OC)cc(C(=O)NNS(=O)(=O)c2ccc(F)cc2)c1	-29.0	-2.2	18.4	-1.1	-6.7
CCC(C)(C)C1CCc2c(sc(NC(=O)c3ccoc3C)c2C(N)=O)C1 (stereo not drawn)	-2.4	1.4	62.9*	-0.4	3.4
O=C(CCCN1C(=O)/C(=C\c2ccccc2)SC1=S)Nc1cccc(C(=O)O)c1	-21.4	1.4	-24.7	-0.2	-4.7
SMILES	NR2E3 ag-1	NR2E3 ag-2	TROY NFkB inh	HIF activator	EBV LMP1 NFkB
Cc1onc(-c2ccccc2)c1NC(=O)N(CCC(=O)O)Cc1ccccc1	-35.5	-6.1	-7.2	0.1	.
Cn1cccc1C(=O)Nc1nc(-c2ccccn2)cs1	-29.1	-3.1	-77.2	3.4	41.9*
OC(CSc1ccccc1Cl)CN1CCN(c2ccccc2F)CC1 (stereo not drawn)	-17.6	-5.7	63.5*	-0.2	0.5
Cc1cccc(C)c1Nc1cn[nH]c1	1.1	.	-3.2	.	.
Cc1cc(Cl)ccc1OC(C)C(=O)Nc1ccc(S(=O)(=O)N2CCOCC2)cc1 (stereo not drawn)	5.1	0.8	16.5	-0.2	4.1
COc1ccc(CN(C(=O)CN2C(=O)NC3(CCC(C)CC3)C2=O)C(C)Cc2cccs2)cc1 (stereo not drawn)	-8.7	0.8	-6.8	.	-0.8
CCN(CC)c1ccc2cc(-c3nc4ccccc4[nH]3)c(=O)oc2c1	-46.5	-1.4	72.7*	0.6	10.9
O=C(O)c1ccc(-n2cc(-c3cc4ccccc4oc3=O)[nH]c2=S)cc1	-1.7	.	72.4*	.	5.5
CCCCCC(=O)N1CCN(c2ccc(C(C)=O)cc2F)CC1	13.6	0.7	-1.5	0.1	76.5*
O=C(N/N=C/c1cccnc1)c1ccc(NC(=O)c2ccc(Cl)cc2)cc1	-30.8	3.7	-5.7	39.5*	-5.5
Cc1ccc(S(=O)(=O)c2c(C)cc(C)[nH]c2=O)cc1	-18.0	-2.2	-0.8	-18.4	-2.6
Nc1c(C(=O)OCC2CCCO2)c2nc3ccccc3nc2n1C1CCCC1 (stereo not drawn)	-2.7	4.0	60.3*	-0.9	1.6
COc1ccc(-c2ccc(NC(=O)c3ccc(Br)o3)cc2)nn1	1.0	-23.2	-42.5	3.1	-6.7
COC(=O)c1ccc(C(=O)N2CCCCCC2(C)C(=O)NC(C)C)cc1 (stereo not drawn)	-4.8	.	5.0	.	.
CC(CNC1CCCCC1)OC(=O)c1ccccc1 (stereo not drawn)	-8.1	4.4	-4.6	.	62.5*
O=[N+]([O-])c1cccnc1N/N=C/c1ccccc1O	-63.7	-2.7	18.4	20.7*	12.0
CCC(CC)C(=O)Nc1cccc(C(=O)NCc2ccco2)c1	-9.8	0.0	8.6	-0.2	-6.6
CCOC(=O)[C@]12CCCC=C1N(Cc1ccc(Cl)cc1Cl)C(=O)[C@H](CC(=O)N1CCN(C(=O)C3CC3)CC1)C2	10.8	.	9.3	.	.
COC(=O)[C@]1(C)CCC[C@@]2(C)C3CC[C@@]4(C)C[C@]3(CCC21)CC(=O)N4 (stereo partly drawn)	3.1	0.7	0.9	.	4.5
CCN(CCCNC(=O)CCNC(=O)Cn1ccc2ccccc2c1=O)c1ccccc1	11.2	.	-7.3	32.5*	-9.0
CCN(CC)c1ccc2nc3ccc(N)cc3[n+](-c3ccccc3)c2c1	27.1	.	-1.9	.	53.0*
CC(=O)Nc1nc(C)c(-c2csc(Nc3ccc(O)cc3)n2)s1	-4.2	-3.5	10.1	.	45.1*
S=C(NC1CCCC1)N1CCN(c2ccccn2)CC1	-17.3	1.0	10.3	-8.1	-1.9

From PubChem BioAssay
